The text below walks through data of article PMC11904594 (Current Research in Microbial Sciences, 2025).

Data set [1] deals with 11 bacterial strains (S. aureus, P. aeruginosa, A. baumannii, K. pneumoniae, E. coli). Put plainly: Antimicrobial activity screening, summary over groups of strains. The data set is classed as cell-based. Particulars: 50 µg/ml screen.
Data set [2] relates to A. baumannii ATCC 19606. Put plainly: Antimicrobial activity screening. The following applies: 50 µg/ml screen. The data set is classed as cell-based, Acinetobacter baumannii.
Data set [3] deals with Galleria mellonella larvae. Put plainly: In vivo toxicity in Galleria mellonella larvae. The following applies: G. mellonella larvae, N=10 per group. An outline of the steps:
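Sixth-instar Galleria mellonella larvae (200–300 mg) were held in sawdust at 4 °C until use. Groups of ten were injected with 10 μl of test compound, colistin or 0.9 % NaCl saline control into the second rear proleg, then kept at 30 °C.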

Peptide text beside a SMILES is read from it.

With `CC[C@H](C)[C@H](NC(=O)[C@H](CCCCN)NC(=O)[C@H](CCCCN)NC(=O)[C@H](Cc1ccccc1)NC(=O)[C@H](CC(C)C)NC(=O)[C@H](CCCCN)NC(=O)[C@H](CCCCN)NS(=O)(=O)c1ccc(C)cc1)C(=O)N[C@@H](CC(C)C)C(=O)N[C@@H](CCCCN)C(=O)N[C@@H](CCCCN)C(=O)N[C@@H](CC(C)C)C(N)=O` [BP125], in data set [1], the “growth inhibition in all strains except both K. pneumoniae and E. coli ATCC 25,922” value is given as no less than 83%.
For the molecule `CC[C@H](C)[C@H](NC(=O)[C@H](CCCCN)NC(=O)[C@H](CCCCN)NC(=O)[C@@H](Cc1ccccc1)NC(=O)[C@H](CC(C)C)NC(=O)[C@H](CCCCN)NC(=O)[C@@H](N)CCCCN)C(=O)N[C@@H](CC(C)C)C(=O)N[C@@H](CCCCN)C(=O)N[C@@H](Cc1ccc(O)cc1)C(=O)N[C@@H](CC(C)C)C(N)=O` [BP143], the “growth inhibition for all Gram-negative strains tested” value in data set [1] was no less than 83%.
For the molecule `CC[C@H](C)[C@H](NC(=O)[C@@H](CCCCN)NC(=O)[C@H](CCCCN)NC(=O)[C@H](Cc1ccccc1)NC(=O)[C@H](CC(C)C)NC(=O)[C@H](CCCCN)NC(=O)[C@@H](N)CCCCN)C(=O)N[C@@H](CC(C)C)C(=O)N[C@@H](CCCCN)C(=O)N[C@@H](Cc1ccc(O)cc1)C(=O)N[C@@H](CC(C)C)C(N)=O` [BP146], the “growth reduction in all strains except P. aeruginosa ST175–1” value in data set [1] is “at least 89%”.
In the case of `CC[C@H](C)[C@H](NC(=O)[C@H](CCCCN)NC(=O)[C@H](CCCCN)NC(=O)[C@H](Cc1c[nH]cn1)NC(=O)[C@H](CC(C)C)NC(=O)[C@H](CCCCN)NC(=O)[C@H](Cc1ccccc1)NS(=O)(=O)c1ccc(C)cc1)C(=O)N[C@@H](CC(C)C)C(=O)N[C@@H](CCCCN)C(=O)N[C@H](C(=O)N[C@@H](CC(C)C)C(N)=O)C(C)C` [BP275] (HELM PEPTIDE1{[Cc1ccc(S(=O)(=O)[*:2])cc1].F.K.L.H.K.K.I.L.K.V.L.[am]}$$$$V2.0), the “growth inhibition against A. baumannii ATCC 19,606” value in data set [2] is listed as no less than 93%.
On the same count and under the same terms, for `CCCC(=O)NCCCC[C@H](NC(=O)[C@@H](NC(=O)[C@H](CCCCN)NC(=O)[C@H](CCCCN)NC(=O)[C@@H](Cc1ccccc1)NC(=O)[C@H](CC(C)C)NC(=O)[C@H](CCCCN)NC(=O)[C@H](CCCCN)NC(C)=O)[C@@H](C)CC)C(=O)N[C@@H](CCCCN)C(=O)N[C@@H](Cc1ccc(O)cc1)C(=O)N[C@@H](CC(C)C)C(N)=O` [BP474] the value was no less than 93%.
For Colistin, the “mortality after 24h” value in data set [3] (50 µg/larvae (10 μl of 5 mg/ml), 30 °C) was 50%. For the same molecule, the LD50 in data set [3] (10 μl injected, viability at 48h) was 5 mg/mL.
